Here are results for six molecules from ChEMBL document CHEMBL1142995, “Probing the pharmacophore of ginkgolides as glycine receptor antagonists” (J Med Chem, 2007).

Holding throughout (type): cell-based
The target of experiment [1] is T1, Glycine receptor subunit alpha-1 (Homo sapiens, UniProt P23415).
T1 sequence (P23415 whole entry): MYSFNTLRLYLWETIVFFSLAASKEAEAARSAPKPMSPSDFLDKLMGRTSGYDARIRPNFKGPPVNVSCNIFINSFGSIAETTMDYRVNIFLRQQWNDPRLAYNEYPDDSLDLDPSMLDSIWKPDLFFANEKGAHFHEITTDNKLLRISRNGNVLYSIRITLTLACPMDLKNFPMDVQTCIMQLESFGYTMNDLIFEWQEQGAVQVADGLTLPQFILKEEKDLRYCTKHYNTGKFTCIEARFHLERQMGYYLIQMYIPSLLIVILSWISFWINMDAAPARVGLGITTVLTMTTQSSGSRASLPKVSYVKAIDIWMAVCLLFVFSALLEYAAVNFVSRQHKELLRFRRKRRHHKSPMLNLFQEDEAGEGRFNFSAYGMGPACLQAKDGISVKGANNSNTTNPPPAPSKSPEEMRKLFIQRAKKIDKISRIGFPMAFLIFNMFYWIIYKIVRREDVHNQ
Description: Activity at human alpha-1GlyR expressed in HEK293 cells by FMP assay. Summed up: (§1)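 Stable HEK293 lines (α1: G418; α1β: G418 + hygromycin B; α2: hygromycin B) plated on poly-D-lysine 16-24 h. Loaded with FMP dye in HBSS/20 mM HEPES pH 7.4, antagonist present, 30 min at 37 °C. Fluorescence ex 530/em 560 nm read up to 1 min after glycine: 200 µM (α1, α1β) or 500 µM (α2). Duplicates, ≥3 experiments; IC50 from maximal responses.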

Experiment [2] deals with T1, Glycine receptor subunit alpha-1. Kind of experiment: Activity at human alpha-1-beta-GlyR expressed in HEK293 cells by FMP assay. Summed up: as §1
Experiment [3] addresses T2, Glycine receptor subunit alpha-2 (Homo sapiens, UniProt P23416).
T2 sequence (P23416 whole entry): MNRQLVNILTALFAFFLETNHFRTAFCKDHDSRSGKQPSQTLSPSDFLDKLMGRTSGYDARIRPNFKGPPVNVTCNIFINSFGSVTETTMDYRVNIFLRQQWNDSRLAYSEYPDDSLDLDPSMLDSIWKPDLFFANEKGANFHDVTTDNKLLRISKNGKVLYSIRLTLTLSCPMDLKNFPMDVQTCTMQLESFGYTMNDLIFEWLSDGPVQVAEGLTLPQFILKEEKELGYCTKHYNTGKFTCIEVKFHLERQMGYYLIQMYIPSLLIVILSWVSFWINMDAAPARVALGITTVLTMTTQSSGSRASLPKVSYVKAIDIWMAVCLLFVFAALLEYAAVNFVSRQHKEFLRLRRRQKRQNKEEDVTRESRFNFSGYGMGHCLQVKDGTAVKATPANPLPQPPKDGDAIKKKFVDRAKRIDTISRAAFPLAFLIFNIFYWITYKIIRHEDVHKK
Description: Activity at human alpha-2GlyR expressed in HEK293 cells by FMP assay. Summed up:
as §1

Experiment [4] deals with T1, Glycine receptor subunit alpha-1. Kind of experiment: Activity at human alpha-1GlyR expressed in HEK293 cells assessed as inhibition of 300 uM glycine-induced current by whole-cell patch clamp experiment. A general note: The patch-clamp technique gives a direct electrical read-out from membranes.
Experiment [5] shares this target. Description: Activity at human alpha-1GlyR expressed in HEK293 cells assessed as inhibition of 30 uM glycine-induced current by whole-cell patch clamp experiment. Summed up: (§2)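 α1 GlyR-HEK293 cells, whole-cell patch clamp. Antagonist co-applied with 30 or 3000 µM glycine by gravity perfusion. Peak current normalised to that glycine concentration alone and fitted to Hill equation for IC50 and slope. Mean with 95% CI, 5 cells per glycine concentration.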

The target is the same in experiment [6]. Kind of experiment: Activity at human alpha1GlyR expressed in HEK293 cells assessed as inhibition of 3000 uM glycine-induced current by whole-cell patch clamp experiment. The essentials: as §2

Usually IC50 stands for the concentration that inhibits the measured activity by half.

Turning to `COCO[C@H]1C(=O)O[C@H]2O[C@@]34OC(=O)[C@@H]5C[C@@H](C(C)(C)C)[C@@]21[C@]53C[C@@H]1OC(=O)[C@@H](C)[C@@]14O` [10-METHOXYMETHYLOXY-GINKGOLIDE A], the IC50 in experiment [1], in experiment [2] and in experiment [3] was greater than 100000 nM in each case.

Turning to `C[C@@H]1C(=O)O[C@H]2C[C@@]34[C@H]5C[C@@H](C(C)(C)C)[C@]36[C@@H](OC(=O)[C@@H]6O)O[C@@]4(C(=O)O5)[C@]21O` [GINKGOLIDE A], the IC50 in experiment [1] worked out at 1900 nM; in experiment [2], 690 nM; in experiment [3], 2100 nM; in experiment [4], 3800 nM.

With `C[C@@H]1C(=O)O[C@H]2[C@H](O)[C@]34[C@@H]5OC(=O)[C@]3(O[C@@H]3OC(=O)[C@H](O)[C@@]34[C@H](C(C)(C)C)[C@H]5O)[C@@]12O` [GINKGOLIDE C], the IC50 in experiment [1] was found to be 4700 nM; in experiment [2], 2400 nM; in experiment [5], 2400 nM; in experiment [3] it was 8200 nM; in experiment [4], 1700 nM; in experiment [6], 5900 nM.

Regarding `C[C@@H]1C(=O)O[C@H]2C[C@@]34O[C@@H]5OC(=O)[C@H](O)[C@@]56[C@H](C(C)(C)C)[C@H](O)C(OC3=O)[C@]64[C@]21O` (stereo not given in full) [GINKGOLIDE J], the IC50 in experiment [1] was 7100 nM; in experiment [2] it was 4200 nM; in experiment [3], 12000 nM; in experiment [4] it was 6400 nM.

`C[C@@H]1C(=O)O[C@@H]2[C@H]1[C@@]13OC4OC(=O)[C@H](O)C45[C@H](C(C)(C)C)[C@@H](O)C(OC1=O)[C@]53[C@H]2O` (stereo not given in full) [GINKGOLIDE M]: the IC50 in experiment [1] was 780 nM; in experiment [2], 560 nM; in experiment [3], 1300 nM; in experiment [4], 650 nM.

With `C[C@@H]1C(=O)O[C@H]2[C@H](O)[C@@]34[C@H]5C[C@@H](C(C)(C)C)[C@]36[C@@H](OC(=O)[C@@H]6O)O[C@@]4(C(=O)O5)[C@@]12O` [GINKOLIDE B], the IC50 is 2900 nM in experiment [1], 2100 nM in experiment [2], 3700 nM in experiment [3] and 1700 nM in experiment [4].
